ChEMBL document CHEMBL1122131, “1,1,2-triphenylbut-1-enes: relationship between structure, estradiol receptor affinity, and mammary tumor inhibiting properties” (1982)

Experiments:
[1] = biological target: Estrogen receptor (Bos taurus) (UniProt Q9XSB5+P49884); assay: Binding affinity against Estrogen receptor in calf-uterine cytosol relative to 17-beta-estradiol using [3H]estradiol.; format: protein assay
How it was run: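 Calf uterine cytosol was incubated with [3H]estradiol and six concentrations of unlabeled competitor at 4 °C for 16 h. Incubation was stopped with dextran-coated charcoal; after centrifugation, supernatant radioactivity was counted. The concentrations of estradiol and of test compound giving 50% displacement were read from a semilog plot. Relative binding affinity = [E2]/[I] × 100.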

Mus musculus [2] = assay: Anti-neoplastic effect in estrogen and progesterone receptor positive hormone-dependent postmenopausal human mammary carcinoma bearing mice at 3 mg/kg/day; format: functional
How it was run: (§1)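 Human ER- and PR-positive, hormone-dependent postmenopausal mammary carcinoma, serially transplanted in NMRI nu/nu mice (castrated females or males, about 25 g, 6–7 weeks old, 10–12 per group). Drug given sc in olive oil 6 times/week; controls received vehicle for 4–6 weeks. Two tumor diameters measured weekly. Size is relative to treatment start (=1), averaged after 4 weeks. Compared with controls at α ≤ 0.05.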

Mus musculus [3] = assay: Anti-neoplastic effect in estrogen and progesterone receptor positive hormone-dependent postmenopausal human mammary carcinoma bearing mice at 2.5 mg/kg/day; format: functional; how it was run: as §1
Mus musculus [4] = assay: Anti-neoplastic effect in estrogen and progesterone receptor positive hormone-dependent postmenopausal human mammary carcinoma bearing mice at 3.4 mg/kg/day; format: functional; how it was run: as §1
Rattus norvegicus [5] = assay: Percent complete remission in DMBA-induced hormone-dependent mammary carcinoma bearing rats at 0.85 mg/kg/day; format: functional
How it was run: (§2)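 Female Sprague-Dawley rats received one 20 mg DMBA dose by gastric intubation at age 50 days. About 4 weeks later, rats with at least one tumor over 140 mm² were grouped in tens. Drug given sc in olive oil 6 times/week. Read-outs were tumors classed as complete remission, partial remission, no change or progression, plus % change in tumor area and in body weight.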

Rattus norvegicus [6] = assay: Percent tumor progression in DMBA-induced hormone-dependent mammary carcinoma bearing rats at 1.71 mg/kg/day; format: functional; how it was run: as §2
Rattus norvegicus [7] = assay: Percent unchanged tumor size in DMBA-induced hormone-dependent mammary carcinoma bearing rats at 1.71 mg/kg/day; format: functional; how it was run: as §2
Rattus norvegicus [8] = assay: Percent partial remission in DMBA-induced hormone-dependent mammary carcinoma bearing rats at 0.85 mg/kg/day; format: functional; how it was run: as §2
Rattus norvegicus [9] = assay: Percent change in body weight in DMBA-induced hormone-dependent mammary carcinoma bearing rats at 6.83 mg/kg/day; format: functional; how it was run: as §2
Rattus norvegicus [10] = assay: Percent complete remission in DMBA-induced hormone-dependent mammary carcinoma bearing rats at 1.71 mg/kg/day; format: functional; how it was run: as §2
Rattus norvegicus [11] = assay: Percent complete remission in DMBA-induced hormone-dependent mammary carcinoma bearing rats at 6.83 mg/kg/day; format: functional; how it was run: as §2
Rattus norvegicus [12] = assay: Percent change in tumor area in DMBA-induced hormone-dependent mammary carcinoma bearing rats at 6.83 mg/kg/day; format: functional; how it was run: as §2
Rattus norvegicus [13] = assay: Percent tumor progression in DMBA-induced hormone-dependent mammary carcinoma bearing rats at 0.85 mg/kg/day; format: functional; how it was run: as §2
Rattus norvegicus [14] = assay: Percent change in tumor area in DMBA-induced hormone-dependent mammary carcinoma bearing rats at 0.85 mg/kg/day; format: functional; how it was run: as §2
Rattus norvegicus [15] = assay: Percent partial remission in DMBA-induced hormone-dependent mammary carcinoma bearing rats at 1.71 mg/kg/day; format: functional; how it was run: as §2
Rattus norvegicus [16] = assay: Percent unchanged tumor size in DMBA-induced hormone-dependent mammary carcinoma bearing rats at 6.83 mg/kg/day; format: functional; how it was run: as §2
Rattus norvegicus [17] = assay: Percent change in body weight in DMBA-induced hormone-dependent mammary carcinoma bearing rats at 1.71 mg/kg/day; format: functional; how it was run: as §2
Rattus norvegicus [18] = assay: Percent tumor progression in DMBA-induced hormone-dependent mammary carcinoma bearing rats at 6.83 mg/kg/day; format: functional; how it was run: as §2
Rattus norvegicus [19] = assay: Percent change in tumor area in DMBA-induced hormone-dependent mammary carcinoma bearing rats at 1.71 mg/kg/day; format: functional; how it was run: as §2
Rattus norvegicus [20] = assay: Percent unchanged tumor size in DMBA-induced hormone-dependent mammary carcinoma bearing rats at 0.85 mg/kg/day; format: functional; how it was run: as §2
Rattus norvegicus [21] = assay: Percent partial remission in DMBA-induced hormone-dependent mammary carcinoma bearing rats at 6.83 mg/kg/day; format: functional; how it was run: as §2
Rattus norvegicus [22] = assay: Percent change in body weight in DMBA-induced hormone-dependent mammary carcinoma bearing rats at 0.85 mg/kg/day; format: functional; how it was run: as §2
Mus musculus [23] = assay: Anti-neoplastic effect in estrogen and progesterone receptor positive hormone-dependent postmenopausal human mammary carcinoma bearing mice at 2.2 mg/kg/day; format: functional; how it was run: as §1

Row | Structure (SMILES) | RBA [1] [%] | Tumor size (Mus musculus [2]) | Tumor size (Mus musculus [3]) | further results
1 | CC/C(=C(\c1ccccc1)c1cccc(OC(C)=O)c1)c1ccccc1 | 0.3 | – | 2.41 | –
2 | CCC(=C(c1cccc(OC(C)=O)c1)c1cccc(OC(C)=O)c1)c1cccc(OC(C)=O)c1 | 1.5 | – | – | Tumors (Rattus norvegicus [5]): 2%; Tumors (Rattus norvegicus [6]): 44%; Tumors (Rattus norvegicus [7]): 37%; Tumors (Rattus norvegicus [8]): 14%; Change (Rattus norvegicus [9]): 3.6%; Change (Rattus norvegicus [10]): 3%; Change (Rattus norvegicus [11]): 5%; Change (Rattus norvegicus [12]): 54%; Tumors (Rattus norvegicus [13]): 40%; Change (Rattus norvegicus [14]): 102%; Tumors (Rattus norvegicus [15]): 16%; Tumors (Rattus norvegicus [16]): 30%; Change (Rattus norvegicus [17]): 3.2%; Tumors (Rattus norvegicus [18]): 35%; Change (Rattus norvegicus [19]): 78%; Tumors (Rattus norvegicus [20]): 44%; Tumors (Rattus norvegicus [21]): 30%; Change (Rattus norvegicus [22]): 5.2%; Tumor size (Mus musculus [4]): 2.12
3 | CC/C(=C(\c1ccc(OC(C)=O)cc1)c1cccc(OC(C)=O)c1)c1ccc(OC(C)=O)cc1 | 3 | – | – | Tumor size (Mus musculus [4]): 2.04
4 | CCC(=C(c1ccc(OC(C)=O)cc1)c1ccc(OC(C)=O)cc1)c1ccccc1 | 6.8 | 0.81 | – | –
5 | CCC(=C(c1ccccc1)c1ccccc1)c1ccc(OC(C)=O)cc1 | 3.8 | – | 1.12 | –
6 | CC/C(=C(/c1ccccc1)c1cccc(OC(C)=O)c1)c1ccccc1 | 0.7 | – | 2.12 | –
7 | CC/C(=C(\c1ccccc1)c1ccc(OC(C)=O)cc1)c1ccc(OC(C)=O)cc1 | 1 | 1.39 | – | –
8 | CC/C(=C(/c1ccccc1)c1cccc(OC(C)=O)c1)c1cccc(OC(C)=O)c1 | 1.1 | 1.35 | – | –
9 | CCC(=C(c1ccccc1)c1ccccc1)c1cccc(OC(C)=O)c1 | 1.5 | – | 1.04 | –

More lines, main results first:

Row | RBA [1] [%] | Structure (SMILES) | Tumor size (Mus musculus [2]) | Tumor size (Mus musculus [3]) | further results
10 | 5.9 | CC/C(=C(/c1ccccc1)c1ccc(OC(C)=O)cc1)c1ccc(OC(C)=O)cc1 | 0.83 | – | –
11 | 1.8 | CC/C(=C(/c1ccc(OC(C)=O)cc1)c1cccc(OC(C)=O)c1)c1cccc(OC(C)=O)c1 | – | – | Tumor size (Mus musculus [4]): 2.44
12 | 5.7 | CC/C(=C(/c1ccccc1)c1ccc(OC(C)=O)cc1)c1ccccc1 | – | 1.24 | –
13 | 0.8 | CCC(=C(c1ccccc1)c1ccccc1)c1ccccc1 | – | – | Tumor size (Mus musculus [23]): 1.61
14 | 2.7 | CC/C(=C(\c1ccc(OC(C)=O)cc1)c1cccc(OC(C)=O)c1)c1cccc(OC(C)=O)c1 | – | – | Tumor size (Mus musculus [4]): 1.69
15 | 1.2 | CCC(=C(c1cccc(OC(C)=O)c1)c1cccc(OC(C)=O)c1)c1ccccc1 | 2.4 | – | –
16 | 0.2 | CC/C(=C(\c1ccccc1)c1cccc(OC(C)=O)c1)c1cccc(OC(C)=O)c1 | 2.36 | – | –
17 | 4.2 | CCC(=C(c1ccc(OC(C)=O)cc1)c1ccc(OC(C)=O)cc1)c1ccc(OC(C)=O)cc1 | – | – | Tumor size (Mus musculus [4]): 1.52
18 | 2 | CC/C(=C(\c1ccccc1)c1ccc(OC(C)=O)cc1)c1ccccc1 | – | 1.3 | –
